# Source: PMC3662472 (Basic research in cardiology, 2012)
# “Also recorded” adds a separate entry of the source. Like-named read-outs stand apart in the source and are kept apart here. Ends that are not written are not given here.
# Experiments:
# [1] = tested on: Cx43 hemichannels (cultured pig ventricular cardiomyocytes); assay type: cell-based; conditions: Vm +70 mV, siCx43 n = 9, siCx43scr n = 6, MOCK n = 3, ***P < 0.001 siCx43 versus MOCK and siCx43scr
# [2] = tested on: porcine Cx43 gene gja1 / Cx43 expression; test: Cx43 expression; assay type: cell-based; conditions: cultured pig ventricular cardiomyocytes
# [3] = target: Cx43 hemichannels (HeLa-Cx43 cells) (Mus musculus, UniProt P23242); assay type: cell-based; conditions: for Qm (% normalized to average before peptide addition), time course: repeated Vm steps to +70 mV, n = 3; for Qm versus control / HC-mediated unitary events: concentration not given; for Qm versus control: Vm +70 mV (30 s); for Qm at steady state (reduction to, % of value before peptide): n = 5
# Chain of Cx43 hemichannels (HeLa-Cx43 cells) (P23242 whole entry): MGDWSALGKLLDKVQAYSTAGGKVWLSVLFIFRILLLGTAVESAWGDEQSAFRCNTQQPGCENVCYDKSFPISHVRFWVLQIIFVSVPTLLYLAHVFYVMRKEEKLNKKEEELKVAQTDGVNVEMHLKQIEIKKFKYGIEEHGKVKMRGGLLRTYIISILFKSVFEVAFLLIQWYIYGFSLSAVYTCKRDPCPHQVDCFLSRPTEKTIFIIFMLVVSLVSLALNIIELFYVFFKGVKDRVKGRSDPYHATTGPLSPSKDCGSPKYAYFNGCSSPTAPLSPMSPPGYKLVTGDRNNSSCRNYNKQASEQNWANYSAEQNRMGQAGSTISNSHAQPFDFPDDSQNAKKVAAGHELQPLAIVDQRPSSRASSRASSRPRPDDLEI
# Procedure, shortened: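 HeLa cells stably express mouse Cx43 from a CMV vector and are kept in DMEM with 20 % FBS, 2 mM glutamine and 1 μg/mL puromycin. In whole-cell clamp (1–3 MΩ pipettes, pH 7.2, 50 nM Ca2+, 1 kHz filter), peptide is pre-incubated 30 min or added during recording. Qm is integrated unitary current over each step, normalized to pre-peptide or […] control. Mean ± SEM, ANOVA/Bonferroni or t test.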
# [4] = tested on: Cx43 hemichannels (pig ventricular cardiomyocytes); test: Unitary hemichannel currents in isolated pig left ventricular cardiomyocytes; assay type: cell-based; conditions: Vm −70 to +80 mV
# [5] = tested on: Panx1 HCs; conditions: 20 μM; ref [6]; cited from earlier work
# [6] = scrambled peptide, Vm +70 mV, HeLa-Cx43
molecule,measurement,setting,value
5′-GAAAGAGGAGGAACUCAAA-dTdT-3′ [siCx43],Cx43 HC unitary current activity (Qm),[1]; listed as siRNA directed against Cx43,significantly inhibited
same,"Cx43 expression, % of control (MOCK)",[2]; *P < 0.05 versus siCx43scr and MOCK,50%
same,Cx43 expression knockdown,[2]; siRNA 24 h,~ 50%
PSFDSRHCIVKYV [SGap26],inhibition of Qm at 1 mM,"[3]; 1 mM, Vm +70 mV, HeLa-Cx43",strong inhibition
same,inhibitory effect on Qm over concentration range,[3]; concentration range at which Gap26 displayed inhibition,did not exhibit inhibitory effects
same,"Qm (% normalized to average before peptide addition), time course",[3],around 100%
same,Qm versus control,"[3]; scrambled peptide, HeLa-Cx43",not different from control
same,HC-mediated unitary events,[3]; [6],did not reveal any inhibition
same,Qm decay over time,"[3]; time course, Vm steps to +70 mV, scrambled peptide",did not cause any Qm decay
TFEPIRISITK [SGap27],effect on Qm versus concentration,"[3]; concentration dependence, Vm +70 mV, HeLa-Cx43",did not affect Qm unless it was applied at 1 mM concentration
same,"Qm (% normalized to average before peptide addition), time course",[3],around 100%
same,Qm versus control,"[3]; scrambled peptide, HeLa-Cx43",not different from control
same,HC-mediated unitary events,[3]; [6],did not reveal any inhibition
"SRPTEKTIFII [Gap27, SRPTEKTIFII]",IC50,[3],~161 µM
same,"Qm at steady state (reduction to, % of value before peptide)","[3]; 300 μM, Vm steps to +70 mV, **P < 0.01 versus SGap27",~ 15%
5′-AGAGAUACGAACAAGAGAG-3′ [siCx43^scr],Cx43 HC unitary current activity (Qm),[1],no effect
same,effect on Cx43 expression,[2]; scrambled siRNA,no effect
CC1(C)[C@@H](OC(=O)CCC(=O)O)CC[C@]2(C)[C@H]3C(=O)C=C4[C@@H]5C[C@@](C)(C(=O)O)CC[C@]5(C)CC[C@@]4(C)[C@]3(C)CC[C@@H]12 [carbenoxolone],unitary current events in cardiomyocytes,[4]; 20 μM,not influenced; also recorded: not affected
same,unitary current events in cardiomyocytes,"[4]; 20 μM, listed as Carbenoxolone",no effect
same,unitary current events in cardiomyocytes,[4]; 100 μM,acted inhibitory; also recorded: clearly inhibited the currents
same,unitary current activity,"[3]; 100 μM, Vm = +70 mV, HeLa-Cx43",rapidly disappeared
same,block of Panx1 HCs,[5],known to block Panx1 HCs
"VCYDKSFPISHVR [Gap26, VCYDKSFPISHVR]",IC50,[3],~81 µM
same,"Qm at steady state (reduction to, % of value before peptide)","[3]; 250 μM, Vm steps −30 to +70 mV, *P < 0.05 versus SGap26",~ 35%
